Compound activity deposited in PubChem by The Scripps Research Institute Molecular Screening Center.
TAAR1 agonist – human TAAR1 agonism | AID 624467 | 0.99% of 360,000 active | activation, % at 3 µM | Q96RJ0 | CHO RD-HGA16 TAAR1, Fluo-8 calcium fluorescence; vehicle wells 0%, saturating PEA agonist 100%;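 active = activation above the mean activation of all test compounds in the run plus 3 SD, cut at about 38% in these data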
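Repeats: no replicates (n 1) | Material: CHO-derived RD-HGA16 cells with stable Gα16 and human TAAR1 | Technique: Kinetic Fluo-8 calcium fluorescence | Schedule: 17-24 h seeding, 75 min 37 °C dye, 30 min RT | Evaluation: % activation from peak over basal fluorescence ratio, DMSO-to-PEA scaled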
TAAR1 antag – human TAAR1 antagonism; CHO RD-HGA16 TAAR1, Fluo-8 calcium fluorescence, antagonist; 1.5% of 360,000 active; Q96RJ0; inhibition, % at 3 µM; AID 624466;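 active = inhibition above a per-plate cutoff, the mean inhibition of test compounds on that plate plus 3 SD, cut at about 49% in these data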;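 also: 0% = DMSO plus EC80 beta-PEA response and 100% = DMSO alone without agonist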
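test system = CHO RD-HGA16 cells bearing hTAAR1 | replication = singlicate | controls = DMSO-only wells and EC80 β-PEA-stimulated wells | reagent = EC80 β-phenethylamine stimulus | read-out basis = percent inhibition of PEA-evoked calcium signal, max/basal emission ratio | schedule = seeding 17-24 h prior, 75-min 37 °C, 30-min RT dye loading | signal = kinetic Fluo-8 calcium fluorescence measurement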
OXTR potentiator – potentiates the human oxytocin receptor response; CHO-OTR cells, Fluo-8 calcium fluorescence, potentiator mode; 0% = oxytocin EC15, 100% = EC100; AID 2445; activation, % at 3 µM; 0.061% of 320,000 active; P30559;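 active = activation above that plate's cutoff, the mean activation of tested compounds plus 3 SD, cut at about 6.6% in these data, passing the limit was not always enough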;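 also: 100% uses oxytocin at 75 nM as the full agonist control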
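test system = CHO-OTR cells, human receptor | compound = single-point 3.0 µM | schedule = 6 min compound pre-incubation at room temperature, 100 s kinetic read | signal = Fluo-8 no-wash calcium dye fluorescence, excitation 470-495 nm, emission 515-575 nm | repeats = single well per compound, singlicate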
OXTR agonist – activates the human oxytocin receptor | P30559 | CHO-OTR cells, Fluo-8 calcium fluorescence; normalized: DMSO 0%, oxytocin 100% | activation, % at 3 µM | 0.32% of 320,000 active;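 active = activation above the mean of all tested compounds plus 3 SD, cutoff set per screening run, cut at about 20% in these data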;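 also: peak over basal fluorescence ratio from a 100 s FLIPR kinetic read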
V1R ag counter – activates human V1a receptor in oxytocin agonist counter-screen. 0.25% of 320,000 active. activation, % at 3 µM. P37288. CHO-V1R cells, Fluo-8 calcium fluorescence, agonist mode; 0% DMSO, 100% 3 nM vasopressin;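 active = activation above the mean activation of all tested compounds plus 3 SD, per screening run, cut at about 20% in these data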;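 also: signal is peak over basal fluorescence ratio across a 100 second FLIPR read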
Target sequence (P37288 whole entry, looked up): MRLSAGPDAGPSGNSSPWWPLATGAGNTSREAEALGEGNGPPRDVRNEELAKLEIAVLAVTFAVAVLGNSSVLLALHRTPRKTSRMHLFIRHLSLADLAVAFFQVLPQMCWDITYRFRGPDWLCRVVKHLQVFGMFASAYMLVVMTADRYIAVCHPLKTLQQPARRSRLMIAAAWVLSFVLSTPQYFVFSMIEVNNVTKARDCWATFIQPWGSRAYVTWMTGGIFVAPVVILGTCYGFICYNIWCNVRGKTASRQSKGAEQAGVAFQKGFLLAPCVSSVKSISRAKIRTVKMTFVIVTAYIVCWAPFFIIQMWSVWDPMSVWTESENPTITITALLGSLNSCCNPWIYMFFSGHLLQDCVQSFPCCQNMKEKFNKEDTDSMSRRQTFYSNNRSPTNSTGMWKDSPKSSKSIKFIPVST
Active calls of the source: *; x = no result shown. Only some compounds are listed: those with a hit (about 2.3% of all), similar ones and a draw of the others.

SMILES	TAAR1 agonist	TAAR1 antag	OXTR potentiator	OXTR agonist	V1R ag counter
CC(C)CCNc1nc(N)c([N+](=O)[O-])c(NCC2CCCO2)n1 (stereo not drawn)	39*	-8	-9	2	1
CC(=O)c1c(C)[nH]c(C(=O)OCCCCN2C(=O)c3ccccc3C2=O)c1C	21	72*	-24	19	12
Cc1[nH]c2ccccc2c1/C=N/NC(=O)c1cccc([N+](=O)[O-])c1	6	6	-4	0	1
O=c1[nH]ncc(N/N=C\c2cccnc2)c1Cl	11	-16	7	1	2
C#CCNC(=O)C[C@@H]1C[C@@]2(C(=O)OC)CCCCC=C2N(CCCCCCCC)C1=O	-2	2	x	x	x
Cc1cc(NC(=O)OC(C)(C)C)c(-n2nnnc2C(C(=O)c2ccc3c(c2)OCO3)N2CCN(c3ccccn3)CC2)cc1C (stereo not drawn)	-1	-7	x	x	x
COc1ccc(CCNCc2ccc(OCc3ccccc3)cc2)cc1	44*	-9	-8	6	8
CCCN1CCN(C(=O)Cn2nc(C)n3c(cc4c(OC)cccc43)c2=O)CC1	2	-13	x	x	x
CCC(CC)c1nnc(NC(=O)c2c(C)nn(Cc3ccccc3Cl)c2C)s1	41*	15	-19	8	9
CCC(NC(=O)CNC(=O)c1ccc2c(c1)OCO2)c1ccc(Br)cc1 (stereo not drawn)	6	-6	x	x	x
Cc1cccc2nc(-c3ccccc3)c(-c3ccc(CN4CCC(n5cc(-c6ccccc6)[nH]c5=O)CC4)cc3)nc12	2	-9	x	x	x
COc1cccc(CN2CCC2(C)C(=O)Nc2cnc3ccccc3c2)c1F (stereo not drawn)	2	53*	x	x	x
C[C@H](O)[C@@H]1CN2CCc3c([nH]c4ccccc34)[C@@H]2C[C@@H]1N(C)C(=S)NCCc1ccccc1	78*	66*	x	x	x
COc1cccc(S(=O)(=O)NCc2ccc(C(=O)Nc3cccc(Cl)c3)cc2)c1	9	50*	-17	4	5
COc1ccccc1N1N=C(c2ccc([N+](=O)[O-])cc2)CC1c1ccccc1 (stereo not drawn)	23	25	-22	30*	28*
Cc1ccc(S(=O)(=O)N(C)C)cc1NC(=O)COc1ccccc1C(=O)Nc1ccccc1	14	55*	-14	2	4
OC(CNCCc1ccc(Cl)cc1)COc1ccc2ccccc2c1 (stereo not drawn)	42*	13	x	x	x
O=C(NCCN1CCC(n2c(=O)[nH]c3ccccc32)CC1)c1ccc(Cl)cc1Cl	10	18	x	x	x
CCCCn1c(N)c(Br)c(=O)[nH]c1=O	1	-24	-16	0	1
CON(Cc1ccccc1)S(=O)(=O)c1ccccc1Br	-2	-29	x	x	x
O=C(NCC(c1ccco1)N1CCCC1)c1ccc(S(=O)(=O)Nc2ccc(F)cc2)cc1 (stereo not drawn)	40*	-7	-11	9	6
COc1ccc(-n2nc(C(=O)NCC(=O)N(C)Cc3ccccc3)c3ccccc3c2=O)cc1OC	9	49*	-1	-2	-1
CCCCN1C(=O)C(CC(=O)NCCc2ccccn2)CC(C(=O)N(C(C)C)C(C)C)=C1C (stereo not drawn)	42*	-15	x	x	x
Cc1ccc(N(C)S(=O)(=O)c2c[nH]c3ccc([N+](=O)[O-])cc23)cc1	3	51*	-14	6	5
CC(=O)OC1COC(OC2C(O)C(C)OC(OC3C(OC4CCC5(C)C(CCC6(C)C5CC=C5C7CC(C)(C)CCC7(C(=O)O)CCC56C)C4(C)CO)OCC(O)C3O)C2O)C(O)C1OC(C)=O (stereo not drawn)	x	x	-11	92*	115*
SMILES	TAAR1 agonist	TAAR1 antag	OXTR potentiator	OXTR agonist	V1R ag counter
COc1ccc(OC)c(NC(=O)c2cc(OC(C)=O)cc(C(=O)Nc3cc(OC)ccc3OC)c2)c1	6	48	-3	-2	-1
CCN1C(=O)c2cccc3c(Cl)ccc(c23)C1=O	-1	-24	-16	-2	-1
CCOC(=O)C1CCCN(C(=O)COc2ccc(C(=O)c3ccccc3)cc2)C1 (stereo not drawn)	2	-10	x	x	x
COc1cc2[nH]c(C(=O)NCc3ccccc3)cc2c(OC)c1OC	2	-7	-1	-2	0
CCCc1c(C(=O)N/N=C(\C)c2ccc(CC(C)C)cc2)nnn1-c1nonc1N	3	-5	x	x	x
CC(NS(=O)(=O)c1ccc(OCC(=O)Nc2cccc([N+](=O)[O-])c2)cc1)c1ccccc1 (stereo not drawn)	15	60*	-10	14	10
CCOc1ccc(CN2CCN(Cc3cc4ccccc4[nH]3)CC2CCO)cc1 (stereo not drawn)	42*	38	x	x	x
CCC(Cc1c(I)cc(I)c(N)c1I)C(=O)O (stereo not drawn)	-1	-12	-3	0	1
O=c1c2ccc([N+](=O)[O-])cc2ncn1CCOc1ccc(Cl)cc1	21	64*	-4	-1	0
CCC(=O)N(C)C[C@H]1Oc2cc(-c3cccnc3)ccc2S(=O)(=O)N([C@H](C)CO)C[C@H]1C	2	3	x	x	x
Cc1cc(C(=O)COC(=O)C2=COCCO2)c(C)n1-c1ccc2c(c1)OCO2	4	15	-15	2	3
COc1ccccc1N(C(C)=O)C1=C(Cl)C(=O)c2ccccc2C1=O	15	57*	x	x	x
O=C(Nc1ccccc1)c1nc[nH]c1C(=O)NCCCNC(=O)c1[nH]cnc1C(=O)Nc1ccccc1	19	54*	-3	1	1
O=C(NCc1ccc(F)cc1)c1cc(-c2ccncc2)nc2ccccc12	11	48	-3	4	6
N#CC1=C(N)NC(SCC(=O)c2ccc(Cl)cc2)=C(C#N)C12CCCC2	10	51*	-10	15	12
O=C(N/N=C/c1cccc(Oc2ccccc2)c1)c1cccc(Br)c1	2	57*	-12	0	0
COc1ccccc1CN1CCNC(=O)C1CC(=O)NC1Cc2ccccc2C1 (stereo not drawn)	41*	-14	-10	0	1
Cc1cccc(C(=O)NC(=S)NNC(=O)c2cccs2)c1	129*	61*	-8	36*	26*
NS(=O)(=O)c1ccc(CNC(=O)c2cc(-c3cccnc3)nc3ccccc23)cc1	-1	2	5	1	0
CCS(=O)(=O)c1ccc(-c2cccc(NC(=O)COc3ccc(Cl)cc3)c2)nn1	8	49*	-14	4	5
CC1(C(=O)Nc2cnc3ccccc3c2)CCN1Cc1ccccc1Cl (stereo not drawn)	1	46	x	x	x
